From PubChem BioAssay
TAAR1 agonist = human TAAR1 agonists, primary screen, Fluo-8 calcium fluorescence, CHO RD-HGA16 cells | activation, % at 3 µM | hit rate 0.99% among 360,000 | vehicle wells 0%, saturating PEA agonist 100% | Trace amine-associated receptor 1 (Homo sapiens), Q96RJ0 | AID 624467, 2012;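 active means activation above the mean activation of all test compounds in the run plus 3 SD, cut at about 38% in these data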
Target sequence (Q96RJ0 whole entry, looked up): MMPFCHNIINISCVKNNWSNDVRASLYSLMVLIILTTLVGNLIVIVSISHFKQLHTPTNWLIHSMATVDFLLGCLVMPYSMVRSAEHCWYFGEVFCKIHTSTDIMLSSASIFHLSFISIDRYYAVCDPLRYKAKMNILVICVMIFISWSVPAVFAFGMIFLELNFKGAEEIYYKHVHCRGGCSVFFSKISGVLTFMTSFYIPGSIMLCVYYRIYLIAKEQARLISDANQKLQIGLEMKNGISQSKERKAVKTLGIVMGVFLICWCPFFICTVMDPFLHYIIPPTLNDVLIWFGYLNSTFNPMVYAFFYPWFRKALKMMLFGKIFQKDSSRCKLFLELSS
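Test system: RD-HGA16 (CHO) cells co-expressing Gα16 and hTAAR1 / Benchmarks: DMSO vehicle as 0%, PEA at EC100 as 100% / Repeats: no replicates (n 1) / Measure: % activation from peak over basal fluorescence ratio, DMSO-to-PEA scaled / Timing: 17-24 h plating, Fluo-8 75 min 37 °C, 30 min RT / Technique: kinetic Fluo-8 calcium fluorescence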
CHO parental Ca = ATP-evoked calcium signal inhibitors, parental CHO, primary screen, counter-screen for OX1R antagonist project, cell-based, fluorescence, Fluo-8 calcium dye | parental CHO-K1, ATP-induced calcium, Fluo-8 fluorescence | inhibition, % at 5.6 µM | hit rate 0.63% among 330,000 | AID 463079, 2010;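 active means inhibition above that plate's mean sample inhibition plus 3 SD, cut at about 26% in these data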;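 further: 0% = ATP-challenged DMSO wells and 100% = DMSO wells without ATP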
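Measured by: calcium-sensitive Fluo-8 fluorescence / Test system: CHO parental line / Controls: ATP-challenged DMSO wells low, unchallenged DMSO wells high / Measure: % inhibition / Compound: single nominal dose of 5.6 µM per compound / Replicates: single well per compound, no replicates / Reagent: ATP as calcium-mobilizing challenge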
OX1R antag-1 = antagonists of human orexin 1 receptor (OX1R) | Orexin/Hypocretin receptor type 1 (Homo sapiens), O43613 | OX1R-expressing cells, FRET antagonist read-out | inhibition, % at 6.6 µM | hit rate 1.8% among 330,000 | AID 485270, 2010; in the data active means inhibition mostly above about 38%, no sharp cut-off; inactive means mostly below about 40%;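 further: 0% = agonist challenge alone and 100% = reference antagonist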
OX1R antag-2 = OX1R (HCRTR1) antagonists, primary screen, fluorescence, CHO/OX1R cells, Fluo-8 calcium, orexin A. Orexin/Hypocretin receptor type 1 (Homo sapiens), O43613. Fluo-8 calcium fluorescence. inhibition, % at 5 µM. hit rate 0.43% among 330,000. AID 434989, 2010;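 active means inhibition above its plate's threshold, mean inhibition of all tested compounds on the plate plus 3 SD, cut at about 37% in these data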;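 further: 0% = orexin A challenge wells and 100% = SB-334867-A antagonist wells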
TAAR1 antag = human TAAR1 antagonists, primary screen, Fluo-8 calcium fluorescence, CHO RD-HGA16 cells; Trace amine-associated receptor 1 (Homo sapiens), Q96RJ0; antagonist; inhibition, % at 3 µM; hit rate 1.5% among 360,000;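 active means inhibition above a per-plate cutoff, the mean inhibition of test compounds on that plate plus 3 SD, cut at about 49% in these data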;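 further: 0% = DMSO plus EC80 beta-PEA response and 100% = DMSO alone without agonist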
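Test system: RD-HGA16 CHO cells with stable hTAAR1 and Gα16 / Probe or stimulus: EC80 β-phenethylamine stimulus / Times: seeding 17-24 h prior, 75-min 37 °C, 30-min RT dye loading / Detection: Fluo-8 calcium-sensitive fluorescence / Read-out basis: % inhibition scaled between DMSO and EC80 PEA controls / Repeats: singlicate, one well per test compound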
* = called active by the depositor; nt = no result given. Rows were chosen to be rich in hits. Some 4% of all compounds tested hit in one or more screens of this group.

SMILES	TAAR1 agonist	CHO parental Ca	OX1R antag-1	OX1R antag-2	TAAR1 antag
COC(=O)c1cc2c(c3c4cc(F)ccc4n(S(=O)(=O)c4cccc(C)c4)c13)C(=O)N(Cc1ccc(N(C)C)cc1)C2	-1.2	nt	nt	nt	-9.1
Cc1cc(C(=O)N/N=C/c2ccc([N+](=O)[O-])s2)n[nH]1	3.1	-3.8	53.3*	-10.9	-22.9
CCNc1nc2c(c(=O)n(C)c(=O)n2C)n1Cc1ccc(Cl)cc1	5.3	36.3*	16.3	-12.5	8.9
Cc1ccc(C2C(C#N)=C(N)SC(N)=C2C#N)c(C)c1	nt	-11.2	6.6	-4.9	nt
COc1cccc(-c2csc(NC(=O)Nc3ccccc3)n2)c1	8.8	32.4*	74.1*	45.1*	35.5
O=C(NC1CCCC1)c1ccc2c(c1)S(=O)(=O)c1ccccc1C2=O	14.0	-16.1	64.6*	-16.0	24.4
CCCCNc1nc(CC)c2c(c1C#N)CCCC2	0.7	-8.1	17.9	-9.6	-9.3
COc1cc(OC)cc(-c2nc3cc(C)ccc3o2)c1	5.7	-15.8	42.3*	-2.5	3.2
Cc1ccc(S(C)(=O)=O)cc1C(=O)OCC(=O)N(Cc1ccccc1)Cc1ccccc1	17.2	-5.5	15.1	13.4	53.7*
O=C(NCc1n[nH]c(=S)n1-c1cccc(C(F)(F)F)c1)c1ccc(S(=O)(=O)N2CCCC2)cc1	7.9	-3.9	50.1*	9.5	-2.5
COCCCNC(=O)/C(C#N)=C/c1c(N2CCN(C)CC2)nc2ccccn2c1=O	0.1	-7.4	46.7*	-18.9	-7.4
CCc1c(-c2cccc(F)c2)ncn1CCc1ccccc1OC	6.2	nt	nt	nt	-20.4
CC(=O)c1c(C)[nH]c(C(=O)COc2cc(C)ccc2C(C)C)c1C	5.9	74.1*	84.4*	62.2*	72.4*
COc1cccc(S(=O)(=O)N(C)C[C@@H]2Oc3ncc(Br)cc3C(=O)N([C@H](C)CO)C[C@@H]2C)c1	-0.2	nt	nt	nt	12.9
CC(=O)c1cccc(NC(=O)Nc2ccc3c(c2)OCO3)c1	4.6	nt	nt	nt	20.0
CC1(C(=O)NCc2cccs2)Cc2c(-c3ccc(C(N)=O)cc3)ccnc2O1 (stereo not given)	0.5	nt	nt	nt	-19.4
CC(=O)Oc1cc(C)c(Cl)c2c(OC(C)=O)cc(C(C)=O)c(O)c12	2.2	nt	nt	nt	-2.7
CCOC(=O)C(C)(C)CC#CCN(CC#Cc1ccccc1)S(=O)(=O)c1ccc(C)cc1	0.5	nt	nt	nt	29.4
N#Cc1c(-c2ccc([N+](=O)[O-])cc2)nc2n(c1=O)CCS2	0.1	-2.8	64.8*	-4.6	0.9
N#Cc1c(=O)c2nc(NCc3ccccc3)ncc2n2ccccc12	0.5	-3.4	62.1*	13.3	1.0
CC1CC(C)CN(C(=O)CNC(=O)c2ccc3ccccc3c2)C1 (stereo not given)	0.7	-10.2	73.7*	-18.1	-12.7
CCc1nnc(NS(=O)(=O)c2ccc(Nc3ccc4nonc4c3[N+](=O)[O-])cc2)s1	5.5	-8.2	49.4*	-19.6	21.4
O=C1NC(=S)SC1=Cc1ccccc1Cl	2.0	nt	nt	nt	-33.4
CC(C)c1nn2c(=O)cc(O)nc2s1	0.8	-0.3	3.4	-8.5	1.3
C[C@@H]1ON(C)[C@H]2C[C@H]3c4[nH]c5c(-c6ccc(Cl)cc6)cccc5c4CCN3C(=O)[C@@H]12	-0.8	nt	nt	nt	-11.4
SMILES	TAAR1 agonist	CHO parental Ca	OX1R antag-1	OX1R antag-2	TAAR1 antag
COC(=O)C1=C(C)N(Cc2cccc(C(F)(F)F)c2)C(=NCc2ccccc2C(F)(F)F)NC1c1cccc(C(F)(F)F)c1 (stereo not given)	2.8	nt	nt	nt	-18.6
C/C(=N\Nc1cccc([N+](=O)[O-])c1)c1cc(F)ccc1O	-2.2	-9.3	67.9*	26.6	10.2
CO/N=C(\CS(=O)(=O)Cc1ccc(OC)cc1)c1ccc(Cl)cc1	42.7*	-6.0	26.8	-29.6	23.7
O=[N+]([O-])c1cc(-c2ncccn2)c([N+](=O)[O-])s1	-2.6	17.2	63.9*	20.0	34.7
COc1ccc(-c2cc(N)n(S(=O)(=O)c3c(F)c(F)c(F)c(F)c3F)n2)cc1OC	16.4	44.8*	19.4	23.6	45.6
CCCCn1c(=NC(=O)c2cccnc2)c(C(=O)OCC)cc2c(=O)n3ccccc3nc21	15.8	nt	nt	nt	26.4
COc1ccc(NC(=S)NC(NC(=O)c2cccc(C)c2)C(Cl)(Cl)Cl)c([N+](=O)[O-])c1 (stereo not given)	6.7	-8.6	60.7	-13.1	22.1
COc1ccc([C@H]2/C=C\CN(S(=O)(=O)c3cccc4cccnc34)[C@@H](C)C(=O)N2Cc2ccc(F)cc2)cc1	7.2	-9.9	69.9*	17.1	41.4
Oc1ccc2ccccc2c1N=Nc1ccccc1F	-2.9	-12.7	13.6	-20.7	-9.0
CC(NC(=O)CN(c1cccc(C(F)(F)F)c1)S(=O)(=O)c1ccc(Cl)c([N+](=O)[O-])c1)c1ccccc1 (stereo not given)	-0.8	36.3*	4.3	22.1	15.8
CCCCN1C(=O)/C(=C/C=C2\N(C)c3ccccc3C2(C)C)SC1=S	nt	31.5	0.8	51.2*	nt
Cc1nn(CC(=O)NC2CCC(C)CC2)c(=O)c(C#N)c1C (stereo not given)	2.0	-3.3	44.2*	-4.7	-14.7
CC(=O)c1ccc(NC(=O)c2ccc3nc(C)sc3c2)cc1	2.6	-11.6	60.9*	0.8	13.8
O=C(Nc1nc2c(s1)CN(Cc1ccccc1)CC2)c1cccc(S(=O)(=O)N2CCc3ccccc32)c1	37.7*	-10.2	7.9	-4.2	20.9
Cc1ccc(F)c(Cn2cnc3c(cnn3C(C)(C)C)c2=O)c1Cl	16.9	-9.4	8.3	14.5	37.1
CCCCn1c(SCC(=O)NC(=O)Cc2ccccc2)nc2ccccc2c1=O	6.7	-16.8	8.1	-35.2	-2.5
Cc1cc(C)cc(N=C2NC(=O)/C(=C/c3cccs3)S2)c1	1.5	-20.3	25.5	-32.4	-26.4
CCCC(=O)Nc1nc2ccc(OCC)cc2s1	-2.3	-7.6	9.0	-12.3	5.8
Cc1c(CCOC(=O)c2ccc(N3CCOCC3)c([N+](=O)[O-])c2)sc[n+]1CC#N	1.1	-10.8	27.6	-19.8	-15.2
O=C(CCCNS(=O)(=O)c1cccc2nsnc12)NCc1ccccc1	1.3	-10.0	28.4	-22.9	7.9
COc1ccccc1-c1cc(C(=O)N/N=C/C=C/c2ccccc2[N+](=O)[O-])c2ccccc2n1	2.4	-17.8	15.1	-27.0	29.3
